The values below come from ChEMBL document CHEMBL2203191, “Synthesis and biological evaluation of new fluorine substituted derivatives as angiotensin II receptor antagonists with anti-hypertension and anti-tumor effects” (Bioorg Med Chem, 2012).

Calls of active or inactive are those of the source. The calls are words filed in the database; no cut-off is given here.

The subject of data set [1] is Rattus norvegicus. The data set is described as follows: Cardiotoxicity in SHR rat assessed as effect on heart rate at 10 mg/kg, po. More on the design: dose 10 mg/kg, route oral. The format is toxicity, organism-based. Particulars: in vivo. The gist of the method: (§1)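 Heart rate taken in SHR (250-300 g, 10 per group) given 5 or 10 mg/kg orally as a suspension in 0.5% sodium carboxymethyl cellulose, alongside a vehicle control. Monitored under sodium pentobarbital anesthesia (40 mg/kg ip) through a carotid arterial catheter and pressure transducer, continuously for over 10 h and again at 24 h.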

A short description of data set [2]: (§2) Displacement of [125I]Angiotensin-2 from angiotensin AT1 receptor in Sprague-Dawley rat VSMC after 60 mins by gamma counting. The gist of the method:
(§3)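 VSMCs from SD rat thoracic aorta, grown as explants in DMEM with 15% FBS; passages 3–7 used. Cells incubated with 0.1 nM [125I]Ang II and compound (1 × 10^-6 to 1 × 10^-12 M final) for 60 min at 37 °C. Nonspecific binding set with 1 µM Ang II. After PBS washes, cells lysed in 0.1 M NaOH and counted by gamma counter. IC50 obtained by regression of displacement curves; Ki = IC50/(1+[L]/Kd).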
A general note: In a radioligand displacement assay an active substance lowers the binding of a labelled ligand.

The species named for data set [3] is Rattus norvegicus. Described as §2. The gist of the method:
as §3

The subject of data set [4] is Rattus norvegicus. The data set is described as follows: Antihypertensive activity in SHR rat assessed as decrease in mean arterial pressure at 5 to 10 mg/kg, po measured for 8 hrs after dosing. The format is functional, organism-based. Particulars: Artery. The gist of the method: (§4)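 SHR (250-300 g) or renal hypertensive rats (SD rats, 250-350 g, left renal artery fully ligated under sodium pentobarbital 40 mg/kg; SBP above 160 mmHg selected), 10 per group. Dosed orally at 5 or 10 mg/kg as a suspension in 0.5% sodium carboxymethyl cellulose; vehicle-only negative control. Rats under pentobarbital (40 mg/kg ip) with right carotid cannulated to a pressure transducer; MAP recorded continuously for over 10 h and again at 24 h.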

Data set [5] relates to Rattus norvegicus. Kind of data set: Cardiotoxicity in SHR rat assessed as effect on heart rate at 5 mg/kg, po. More on the design: dose 5 mg/kg, route oral. Particulars: in vivo. The format is toxicity, organism-based. The gist of the method: as §1
Data set [6] has as its system Rattus norvegicus. The data set is described as follows: Antihypertensive activity in Sprague-Dawley rat renal hypertensive model assessed as decrease in mean arterial pressure at 10 mg/kg, po. Type of data set: functional, organism-based. More on the design: dose 10 mg/kg. Conditions: Artery. The gist of the method: as §4
In data set [7] the test system is Rattus norvegicus. The data set is described as follows: Antihypertensive activity in SHR rat assessed as decrease in mean arterial pressure at 10 mg/kg, po after 3 hrs. Type of data set: functional, Artery. The gist of the method: as §4
Data set [8] concerns Rattus norvegicus. Kind of data set: Antihypertensive activity in SHR rat assessed as decrease in mean arterial pressure at 5 mg/kg, po after 3 hrs. The format is functional, Artery. The gist of the method: as §4
Data set [9] concerns Rattus norvegicus. The data set is described as follows: Antihypertensive activity in SHR rat assessed as decrease in mean arterial pressure at 5 mg/kg, po. The format is functional, Artery. The gist of the method: as §4
In data set [10] the test system is Rattus norvegicus. The data set is described as follows: Antihypertensive activity in SHR rat assessed as decrease in mean arterial pressure at 10 mg/kg, po. The format is functional, Artery. The gist of the method: as §4
Data set [11] concerns LNCaP. Kind of data set: Antitumor activity against human LNCAP cells xenografted in athymic nude mouse assessed as relative tumor volume at 5 mg/kg/day dosed on day 8 measured at 4 weeks post implantation by caliper measurement (reference value: 28.34 +/-2.05). Type of data set: functional. In general terms: In xenograft studies the graft and the host belong to different species.

Data set [12] has as its system LNCaP. Kind of data set: Cytotoxicity against human LNCAP cells assessed as cell viability at 10 uM after 24 to 96 hrs by MTT assay. The format is cell-based. The gist of the method: (§5)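 LNCaP cells (1 × 10^5 per well) grown overnight at 37 °C, 5% CO2, then exposed to compound at 10 µM, with or without Ang II (1 × 10^-7 M). Control got medium with 0.05% v/v DMSO. MTT (5 mg/mL stock) added after 24, 48, 72 or 96 h and incubated 4 h at 37 °C; formazan dissolved in DMSO and read at 570 nm.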
(Tetrazolium assays rely on reduction of a dye to a coloured formazan, in cell work by metabolically active cells.)

The subject of data set [13] is Rattus norvegicus. Kind of data set: Antihypertensive activity in SHR rat assessed as decrease in mean arterial pressure at 5 to 10 mg/kg, po after 3 to 5 hrs. The format is functional, organism-based. Conditions: Artery. The gist of the method:
as §4

Data set [14] has as its system LNCaP. The data set is described as follows: Antitumor activity against human LNCAP cells xenografted in athymic nude mouse assessed as relative tumor volume at 10 mg/kg/day dosed on day 8 measured at 4 weeks post implantation by caliper measurement (reference value: 28.34 +/-2.05). The format is functional.
For data set [15], the system named is Rattus norvegicus. The data set is described as follows: Antihypertensive activity in SHR rat assessed as decrease in mean arterial pressure at 10 mg/kg, po after 24 hrs. The format is functional, organism-based. Set-up: dose 10 mg/kg. Conditions: Artery. The gist of the method:
as §4

Data set [16] concerns LNCaP. Kind of data set: Antiproliferative activity against human LNCAP cells assessed as reduction in Ang-2-induced increase in cell viability at 10 uM after 24 to 96 hrs by MTT assay. The format is functional, cell-based. The gist of the method:
as §5

The test system of data set [17] is Rattus norvegicus. The data set is described as follows: Antihypertensive activity in Sprague-Dawley rat renal hypertensive model assessed as decrease in mean arterial pressure at 5 mg/kg, po. Type of data set: functional, organism-based. More on the design: dose 5 mg/kg. Particulars: Artery. The gist of the method:
as §4

Data set [18] has as its system Rattus norvegicus. Kind of data set: Antihypertensive activity in SHR rat assessed as decrease in mean arterial pressure at 10 mg/kg, po measured for 9 hrs after dosing. Type of data set: functional, organism-based. Set-up: dose 10 mg/kg. Particulars: Artery. The gist of the method:
as §4

Data set [19] deals with Rattus norvegicus. Kind of data set: Antihypertensive activity in SHR rat assessed as mean arterial pressure at 5 to 10 mg/kg, po. The format is functional, organism-based. Conditions: Artery. The gist of the method: as §4
Data set [20] deals with Rattus norvegicus. The data set is described as follows: Antihypertensive activity in SHR rat assessed as decrease in mean arterial pressure at 10 mg/kg, po measured for 7 hrs after dosing. Type of data set: functional, organism-based. More on the design: dose 10 mg/kg. Particulars: Artery. The gist of the method:
as §4

In the case of `CCCCc1nc(Cl)c(C(=O)O)n1Cc1ccc(-c2cc(F)ccc2C(=O)O)cc1`, the Activity result was “Non-toxic” in the data set on Rattus norvegicus [1], “Non-toxic” in the data set on Rattus norvegicus [5], 32 mmHg in the data set with Rattus norvegicus [7] and 23 mmHg in the data set on Rattus norvegicus [8]. Also, the 50% inhibitory concentration (IC50) (in general, the midpoint of a concentration-inhibition curve) in [2] was 13.6 nM. Besides, the affinity in data set [2] corresponds to a Ki of 9.17 nM. Also, in the data set listed under Rattus norvegicus [3], the inhibition result is “Dose-dependent effect”. Besides, the outcome in the data set with Rattus norvegicus [4] and with Rattus norvegicus [6] was Active.
Take `CCCCc1nc(Cl)c(CO)n1Cc1ccc(-c2ccc(F)cc2C(=O)O)cc1`: the Activity result is “Non-toxic” in the data set on Rattus norvegicus [1], 18 mmHg in the data set with Rattus norvegicus [9], “Non-toxic” in the data set with Rattus norvegicus [5] and 25 mmHg with Rattus norvegicus [10]. The same molecule registered an IC50 in data set [2] of 4.11 nM. In addition, in [2], the inhibition constant Ki (usually a measure of affinity in units of concentration, obtained from inhibition or displacement) is 3.78 nM. The inhibition result in the data set listed under Rattus norvegicus [3] was “Dose-dependent effect”. Also, the outcome in the data set with Rattus norvegicus [4] and in the data set on Rattus norvegicus [6] was Active.
In data set [2], `CCCCC1=NC2(CCCC2)C(=O)N1Cc1ccc(-c2ccccc2-c2nnn[nH]2)cc1` [IRBESARTAN] yielded a half-maximal inhibitory concentration (IC50) of 3.11 nM and an inhibitory constant (Ki) of 2.75 nM. Moreover, in the data set listed under Rattus norvegicus [3], the inhibition result was “Dose-dependent effect”.
Turning to `CCCC(=O)N(Cc1ccc(-c2ccc(F)cc2C(=O)O)cc1)[C@H](C(=O)O)C(C)C`, the Activity entry is on record as “Non-toxic” with Rattus norvegicus [1]; 27 mmHg in the data set with Rattus norvegicus [9]; “Non-toxic” in the data set on LNCaP [12]; “Non-toxic” in the data set on Rattus norvegicus [5]; 42 mmHg in the data set with Rattus norvegicus [10]. Also, the IC50 in [2] stood at 0.584 nM. Also, affinity in data set [2] was put at a Ki of 0.42 nM. Moreover, the inhibition entry in the data set filed under Rattus norvegicus [3] was “Dose-dependent effect”. Besides, the Ratio with LNCaP [11] is reported as 17.44; with LNCaP [14] it was 12.39. Further, the outcome in the data set on Rattus norvegicus [13], with Rattus norvegicus [6], with Rattus norvegicus [15], with LNCaP [16] and in the data set on Rattus norvegicus [17] was Active.
With `CCCCc1nc(Cl)c(CO)n1Cc1ccc(-c2ccccc2-c2nn[nH]n2)cc1` [LOSARTAN], the Activity entry with Rattus norvegicus [1] and in the data set with LNCaP [12] was “Non-toxic” each time.
As for `CCCCC(=O)N(Cc1ccc(-c2ccccc2-c2nnn[nH]2)cc1)[C@H](C(=O)O)C(C)C` [VALSARTAN], the figures for the Activity result in the data set on Rattus norvegicus [1] and in the data set with Rattus norvegicus [10] were “Non-toxic” and 28 mmHg, respectively. For the same molecule, the result with Rattus norvegicus [18] and with Rattus norvegicus [6] was Active. Moreover, in [2], the half-inhibitory concentration (IC50) was determined as 2.64 nM. In addition, in [2], the Ki was 2.08 nM. The inhibition result in the data set listed under Rattus norvegicus [3] is “Dose-dependent effect”.
For `CCCCc1nc(Cl)c(C(=O)O)n1Cc1ccc(-c2cc(F)c(F)cc2C(=O)O)cc1`, the Activity result in the data set on Rattus norvegicus [1] and in the data set with Rattus norvegicus [5] was “Non-toxic” throughout. Further, the IC50 in data set [2] was 13.5 nM. In data set [2], this molecule yielded a Ki of 9.11 nM. Further, the inhibition result in the data set listed under Rattus norvegicus [3] is “Dose-dependent effect”. Further, in the data set on Rattus norvegicus [19], the outcome was inactive.
For the molecule `CCCCC1=NC2(CCCC2)C(=O)N1Cc1ccc(-c2ccc(F)cc2C(=O)O)cc1`, the Activity entry in the data set on Rattus norvegicus [1] and in the data set on Rattus norvegicus [5] was “Non-toxic” throughout. In [2], this molecule yielded a half-maximal inhibitory concentration (IC50) of 9.98 nM. Also, the affinity in data set [2], expressed as Ki, was 6.75 nM. Besides, the inhibition result in the data set filed under Rattus norvegicus [3] is “Dose-dependent effect”. Further, the outcome in the data set with Rattus norvegicus [19] was inactive.
Regarding `CCCCc1nc(Cl)c(C(=O)O)n1Cc1ccc(-c2ccc(F)cc2C(=O)O)cc1`, the Activity result in the data set on Rattus norvegicus [1] is recorded as “Non-toxic”. In data set [2], this molecule displayed an IC50 of 26.1 nM and an inhibitory constant (Ki) of 17.6 nM. Moreover, in the data set filed under Rattus norvegicus [3], the inhibition result was “Dose-dependent effect”. In addition, the Activity result with Rattus norvegicus [5] is on record as “Non-toxic”. The result with Rattus norvegicus [19] was inactive.
On to `CCCCc1nc(Cl)c(CO)n1Cc1ccc(-c2ccccc2-c2nnn[nH]2)cc1` [LOSARTAN], for which the half-maximal inhibitory concentration (IC50) in [2] turned out to be 1.64 nM. This molecule had an inhibition constant (Ki) in data set [2] of 1.41 nM. The inhibition result in the data set listed under Rattus norvegicus [3] is “Dose-dependent effect”. For the same molecule, the values for the Ratio with LNCaP [11] and in the data set with LNCaP [14] were 21.44 and 15.75, respectively. The outcome in the data set with Rattus norvegicus [20], in the data set on Rattus norvegicus [6] and in the data set on LNCaP [16] was Active. In addition, in the data set on Rattus norvegicus [10], the Activity is listed as 27 mmHg.
